Legend:
[1] = tested on: Human immunodeficiency virus 1; assay: Antiviral activity against HIV1 in human MT4 cell assessed as inhibition of virus spread in presence of 10% fetal bovine serum; format: functional; conditions: Human immunodeficiency virus 1, MT4; read-out: CIC95
How it was run: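 Spread of HIV-1 infection in MT-4 human T-lymphoid cell culture with 10% fetal bovine serum; CIC95 is the concentration inhibiting spread by ≥95%; mean of at least three independent experiments.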

[2] = tested on: Human immunodeficiency virus 1; assay: Antiviral activity against HIV1 in human MT4 cell assessed as inhibition of virus spread in presence of 50% normal human serum; format: functional; conditions: Human immunodeficiency virus 1, MT4; read-out: CIC95
How it was run: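 Spread of HIV-1 infection in MT-4 human T-lymphoid cell culture with 50% normal human serum; CIC95 is the concentration inhibiting spread by ≥95%; mean of at least three independent experiments.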

[3] = tested on: Liver microsomes; assay: Metabolic stability in rat liver microsomes in presence of UDPGA; format: ADME, Microsome
[4] = tested on: Liver; assay: Metabolic stability in dog liver microsomes in presence of UDPGA; format: ADME, Canis lupus familiaris, Microsome
[5] = Protein binding in rat plasma; format: ADME, cell-free; conditions: read-out: PPB (converted)
How it was run: (§1)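 Plasma protein binding was measured by ultrafiltration after a 1 h incubation of compound in plasma at 37 °C.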

[6] = Protein binding in dog plasma; format: ADME, cell-free, Canis lupus familiaris; conditions: read-out: PPB (converted)
How it was run: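 Plasma protein binding measured by ultrafiltration after incubation at 37 °C for 1 h.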

[7] = Oral bioavailability in rat at 3 mg/kg; format: ADME, organism-based; conditions: in vivo
How it was run: (§2)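 In vivo PK: iv dosing in DMSO/PEG400/H₂O mixtures, oral dosing as methylcellulose suspension. Half-life was taken after iv dosing; AUC and Cmax after po dosing.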

[8] = Oral bioavailability in dog at 2 mg/kg; format: ADME, organism-based, Canis lupus familiaris; conditions: in vivo; how it was run: as §2
[9] = Oral bioavailability in rhesus monkey at 6.5 mg/kg; format: ADME, organism-based, Macaca mulatta; conditions: in vivo
How it was run: (§3)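 Rhesus dosed 1 mg/kg iv in DMSO and 6.5 mg/kg po in 0.5% methylcellulose; plasma clearance and oral bioavailability.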

[10] = Plasma clearance in rat at 3 mg/kg, po or 3 mg/kg, iv; format: ADME, organism-based; how it was run: as §2
[11] = Plasma clearance in dog at 1 mg/kg, iv or 2 mg/kg, po; format: ADME, organism-based, Canis lupus familiaris; how it was run: as §2
[12] = Plasma clearance in rhesus monkey at 1 mg/kg, iv or 6.5 mg/kg, po; format: ADME, organism-based, Macaca mulatta; how it was run: as §3
[13] = biological target: T1, DNA polymerase alpha catalytic subunit (Homo sapiens, UniProt P09884); assay: Inhibition of human DNA polymerase alpha
T1 sequence (P09884 whole entry): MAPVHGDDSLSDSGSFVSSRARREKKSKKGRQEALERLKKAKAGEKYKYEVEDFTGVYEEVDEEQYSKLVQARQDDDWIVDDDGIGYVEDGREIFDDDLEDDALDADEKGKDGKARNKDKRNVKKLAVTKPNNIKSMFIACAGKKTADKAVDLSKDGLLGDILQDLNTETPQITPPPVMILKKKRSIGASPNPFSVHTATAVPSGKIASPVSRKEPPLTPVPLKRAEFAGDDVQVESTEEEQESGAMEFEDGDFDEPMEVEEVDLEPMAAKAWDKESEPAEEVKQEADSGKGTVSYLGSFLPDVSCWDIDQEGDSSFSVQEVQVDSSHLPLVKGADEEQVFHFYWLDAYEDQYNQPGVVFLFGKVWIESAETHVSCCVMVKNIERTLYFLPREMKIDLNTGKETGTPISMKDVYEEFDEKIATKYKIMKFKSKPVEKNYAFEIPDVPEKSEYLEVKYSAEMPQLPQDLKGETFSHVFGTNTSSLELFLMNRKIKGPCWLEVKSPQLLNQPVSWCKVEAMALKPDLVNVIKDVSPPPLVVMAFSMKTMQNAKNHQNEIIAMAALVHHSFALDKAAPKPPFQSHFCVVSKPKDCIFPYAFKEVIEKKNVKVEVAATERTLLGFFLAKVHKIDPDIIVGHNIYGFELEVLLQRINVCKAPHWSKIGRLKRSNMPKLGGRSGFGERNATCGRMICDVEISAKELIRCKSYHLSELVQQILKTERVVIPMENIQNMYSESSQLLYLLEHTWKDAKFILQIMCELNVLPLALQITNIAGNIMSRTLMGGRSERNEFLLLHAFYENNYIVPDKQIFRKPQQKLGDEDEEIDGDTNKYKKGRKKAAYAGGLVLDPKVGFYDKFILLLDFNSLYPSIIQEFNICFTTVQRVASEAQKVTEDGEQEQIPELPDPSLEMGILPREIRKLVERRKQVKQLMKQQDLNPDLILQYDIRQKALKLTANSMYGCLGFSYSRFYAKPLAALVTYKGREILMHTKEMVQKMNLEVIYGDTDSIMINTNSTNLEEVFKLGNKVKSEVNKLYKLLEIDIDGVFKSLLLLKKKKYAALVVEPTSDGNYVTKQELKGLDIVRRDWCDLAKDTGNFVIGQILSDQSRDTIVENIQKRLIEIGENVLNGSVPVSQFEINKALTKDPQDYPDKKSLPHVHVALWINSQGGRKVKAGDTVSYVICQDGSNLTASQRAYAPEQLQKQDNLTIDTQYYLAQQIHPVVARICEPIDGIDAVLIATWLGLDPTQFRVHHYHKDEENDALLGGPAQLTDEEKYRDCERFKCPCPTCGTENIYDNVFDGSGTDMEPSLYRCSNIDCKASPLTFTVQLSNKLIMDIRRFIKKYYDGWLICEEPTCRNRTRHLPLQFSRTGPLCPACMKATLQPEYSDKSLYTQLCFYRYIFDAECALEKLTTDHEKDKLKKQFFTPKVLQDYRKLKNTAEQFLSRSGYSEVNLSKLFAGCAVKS

[14] = biological target: DNA polymerase beta (Homo sapiens, UniProt P06746); assay: Inhibition of human DNA polymerase beta
[15] = Inhibition of human DNA polymerase gamma
[16] = Inhibition of HIV-RNase-H; design: species or system Human immunodeficiency virus
[17] = Inhibition of HCV polymerase; design: species or system Hepacivirus hominis
[18] = biological target: Voltage-gated inwardly rectifying potassium channel KCNH2 (Homo sapiens, UniProt Q12809); assay: Inhibition of human ERG
Chain of Voltage-gated inwardly rectifying potassium channel KCNH2 (Q12809 whole entry): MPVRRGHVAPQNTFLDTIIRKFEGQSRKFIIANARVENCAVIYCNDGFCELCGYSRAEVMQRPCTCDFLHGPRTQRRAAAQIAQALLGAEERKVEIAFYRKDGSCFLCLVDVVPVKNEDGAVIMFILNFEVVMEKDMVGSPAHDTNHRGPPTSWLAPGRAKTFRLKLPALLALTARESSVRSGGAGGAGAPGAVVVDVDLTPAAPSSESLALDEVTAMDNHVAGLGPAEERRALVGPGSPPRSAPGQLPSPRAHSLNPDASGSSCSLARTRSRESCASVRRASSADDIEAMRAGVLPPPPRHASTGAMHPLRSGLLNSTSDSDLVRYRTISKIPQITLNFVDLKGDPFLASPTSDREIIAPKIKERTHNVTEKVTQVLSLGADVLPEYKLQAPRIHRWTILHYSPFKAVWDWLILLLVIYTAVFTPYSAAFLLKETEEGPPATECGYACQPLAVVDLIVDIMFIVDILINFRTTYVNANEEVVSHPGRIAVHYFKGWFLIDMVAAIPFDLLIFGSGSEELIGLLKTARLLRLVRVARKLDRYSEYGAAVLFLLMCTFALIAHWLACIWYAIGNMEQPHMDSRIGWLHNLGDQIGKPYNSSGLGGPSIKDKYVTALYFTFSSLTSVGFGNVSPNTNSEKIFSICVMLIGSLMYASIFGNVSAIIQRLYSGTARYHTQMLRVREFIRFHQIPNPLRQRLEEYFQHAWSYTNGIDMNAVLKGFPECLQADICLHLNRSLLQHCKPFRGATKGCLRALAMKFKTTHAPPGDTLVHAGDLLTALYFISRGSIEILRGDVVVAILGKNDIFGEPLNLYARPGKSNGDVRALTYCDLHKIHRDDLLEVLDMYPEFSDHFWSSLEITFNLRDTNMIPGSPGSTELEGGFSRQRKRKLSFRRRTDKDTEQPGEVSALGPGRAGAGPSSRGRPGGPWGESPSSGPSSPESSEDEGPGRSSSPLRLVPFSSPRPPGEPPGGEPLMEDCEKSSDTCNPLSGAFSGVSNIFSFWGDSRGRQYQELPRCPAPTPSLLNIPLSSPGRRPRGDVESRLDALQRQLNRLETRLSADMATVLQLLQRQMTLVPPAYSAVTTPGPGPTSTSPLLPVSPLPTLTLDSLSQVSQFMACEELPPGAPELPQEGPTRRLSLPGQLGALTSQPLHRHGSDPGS

[19] = biological target: T2, Cytochrome P450 1A2 (Homo sapiens, UniProt P05177); assay: Inhibition of CYP1A2; format: ADME
T2 sequence (P05177 whole entry): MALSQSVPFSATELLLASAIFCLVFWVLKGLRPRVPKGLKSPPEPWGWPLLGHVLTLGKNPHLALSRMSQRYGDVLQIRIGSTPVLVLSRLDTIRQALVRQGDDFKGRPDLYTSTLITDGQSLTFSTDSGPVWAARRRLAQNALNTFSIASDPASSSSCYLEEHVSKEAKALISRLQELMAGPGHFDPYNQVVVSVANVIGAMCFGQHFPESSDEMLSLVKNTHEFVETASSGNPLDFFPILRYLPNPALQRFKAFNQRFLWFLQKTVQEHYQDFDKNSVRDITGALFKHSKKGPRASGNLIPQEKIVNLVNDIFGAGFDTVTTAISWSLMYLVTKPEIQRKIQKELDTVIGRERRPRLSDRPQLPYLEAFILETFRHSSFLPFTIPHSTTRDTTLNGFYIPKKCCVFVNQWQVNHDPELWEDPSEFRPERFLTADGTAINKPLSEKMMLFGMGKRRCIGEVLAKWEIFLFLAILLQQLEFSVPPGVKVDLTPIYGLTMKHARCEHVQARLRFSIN

[20] = biological target: Cytochrome P450 2C19 (Homo sapiens, UniProt P33261); assay: Inhibition of CYP2C19; format: ADME
Chain of Cytochrome P450 2C19 (P33261 whole entry): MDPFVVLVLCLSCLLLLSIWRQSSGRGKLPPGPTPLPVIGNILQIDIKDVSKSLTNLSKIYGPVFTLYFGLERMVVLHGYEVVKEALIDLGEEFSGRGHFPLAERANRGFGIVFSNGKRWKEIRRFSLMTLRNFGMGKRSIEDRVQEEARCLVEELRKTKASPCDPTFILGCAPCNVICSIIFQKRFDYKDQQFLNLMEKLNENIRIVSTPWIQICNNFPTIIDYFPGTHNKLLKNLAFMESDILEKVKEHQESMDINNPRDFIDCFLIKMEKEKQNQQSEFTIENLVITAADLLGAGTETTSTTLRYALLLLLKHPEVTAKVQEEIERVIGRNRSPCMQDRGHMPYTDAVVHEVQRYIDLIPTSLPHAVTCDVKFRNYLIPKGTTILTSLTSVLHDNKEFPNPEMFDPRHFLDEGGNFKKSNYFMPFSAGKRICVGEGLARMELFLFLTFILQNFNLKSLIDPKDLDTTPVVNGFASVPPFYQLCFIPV

[21] = biological target: Cytochrome P450 2C9 (Homo sapiens, UniProt P11712); assay: Inhibition of CYP2C9; format: ADME
Chain of Cytochrome P450 2C9 (P11712 whole entry): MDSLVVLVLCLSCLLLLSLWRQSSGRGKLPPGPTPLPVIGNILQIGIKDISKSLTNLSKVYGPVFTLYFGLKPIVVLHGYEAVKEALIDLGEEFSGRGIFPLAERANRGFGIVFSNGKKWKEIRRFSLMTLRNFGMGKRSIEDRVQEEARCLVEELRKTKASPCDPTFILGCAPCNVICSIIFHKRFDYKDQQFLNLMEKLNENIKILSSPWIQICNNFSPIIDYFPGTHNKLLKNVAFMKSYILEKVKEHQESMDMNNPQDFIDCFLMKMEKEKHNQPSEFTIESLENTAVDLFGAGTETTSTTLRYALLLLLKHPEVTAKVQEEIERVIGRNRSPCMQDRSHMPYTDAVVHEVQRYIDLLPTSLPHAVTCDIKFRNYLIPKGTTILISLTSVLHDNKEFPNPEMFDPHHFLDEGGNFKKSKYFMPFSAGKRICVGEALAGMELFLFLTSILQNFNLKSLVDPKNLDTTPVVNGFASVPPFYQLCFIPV

[22] = biological target: Cytochrome P450 2D6 (Homo sapiens, UniProt P10635); assay: Inhibition of CYP2D6; format: ADME
Chain of Cytochrome P450 2D6 (P10635 whole entry): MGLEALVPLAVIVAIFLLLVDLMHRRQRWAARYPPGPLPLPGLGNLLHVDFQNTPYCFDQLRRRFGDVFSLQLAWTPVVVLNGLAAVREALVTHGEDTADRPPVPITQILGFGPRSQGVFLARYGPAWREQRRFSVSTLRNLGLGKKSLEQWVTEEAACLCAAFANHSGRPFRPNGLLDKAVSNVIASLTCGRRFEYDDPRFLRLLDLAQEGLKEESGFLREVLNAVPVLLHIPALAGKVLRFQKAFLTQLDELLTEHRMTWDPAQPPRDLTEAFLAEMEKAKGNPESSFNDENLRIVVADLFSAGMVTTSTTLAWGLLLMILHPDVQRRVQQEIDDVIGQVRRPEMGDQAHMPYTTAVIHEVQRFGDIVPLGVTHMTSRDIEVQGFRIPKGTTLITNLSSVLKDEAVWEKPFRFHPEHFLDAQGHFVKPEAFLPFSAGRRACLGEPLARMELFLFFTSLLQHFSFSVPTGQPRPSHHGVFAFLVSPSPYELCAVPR

[23] = biological target: Cytochrome P450 3A4 (Homo sapiens, UniProt P08684); assay: Inhibition of CYP3A4; format: ADME
Chain of Cytochrome P450 3A4 (P08684 whole entry): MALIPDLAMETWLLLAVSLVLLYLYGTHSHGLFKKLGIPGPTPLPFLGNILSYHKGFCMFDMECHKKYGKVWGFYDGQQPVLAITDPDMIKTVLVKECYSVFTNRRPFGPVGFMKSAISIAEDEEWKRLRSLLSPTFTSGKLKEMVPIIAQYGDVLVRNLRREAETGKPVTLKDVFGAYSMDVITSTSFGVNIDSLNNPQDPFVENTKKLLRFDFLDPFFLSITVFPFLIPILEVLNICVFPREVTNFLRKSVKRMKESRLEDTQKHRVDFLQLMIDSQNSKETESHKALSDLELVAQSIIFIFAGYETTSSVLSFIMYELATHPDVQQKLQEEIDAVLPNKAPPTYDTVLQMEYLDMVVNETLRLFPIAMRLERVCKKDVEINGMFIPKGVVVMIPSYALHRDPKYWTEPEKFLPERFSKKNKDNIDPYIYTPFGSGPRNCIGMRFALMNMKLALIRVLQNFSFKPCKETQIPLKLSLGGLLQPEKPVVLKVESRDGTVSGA

[24] = Protein binding in rhesus monkey plasma; format: ADME, cell-free, Macaca mulatta; conditions: read-out: PPB (converted); how it was run: as §1
[25] = Metabolic stability in rhesus monkey liver microsomes in presence of UDPGA; format: ADME, Macaca mulatta, Microsome
How it was run: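 Single-point measurement: compound 2 µM, microsomes 0.3 mg/mL, with UDPGA; degradation quantified by LC/MS/MS after 1 h of incubation.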

[26] = Inhibition of recombinant HIV1 integrase strand transfer activity
[27] = organism: Homo sapiens; assay: Protein binding in human plasma; conditions: read-out: PPB (converted)

SMILES: CN(C)S(=O)(=O)N(C)[C@@H]1CCCn2c1nc(C(=O)NCc1ccc(F)cc1)c(O)c2=O
- IC95 [1]: 0.016 µM
- IC95 [2]: 0.044 µM
- Stability [3]: 81 %/hr
- Stability [4]: 46 %/hr
- fraction unbound [5]: 0.01
- fraction unbound [6]: 0.11
- bioavailability [7]: 63%
- bioavailability [8]: 42%
- bioavailability [9]: 9%
- clearance [10]: 1.8 mL/min/kg
- clearance [11]: 3.8 mL/min/kg
- clearance [12]: 27 mL/min/kg
- IC50 [13]: > 200 µM
- IC50 [14]: > 200 µM
- IC50 [15]: > 200 µM
- IC50 [16]: > 25 µM
- IC50 [17]: > 50 µM
- IC50 [18]: 20 µM
- IC50 [19]: > 100 µM
- IC50 [20]: > 100 µM
- IC50 [21]: > 100 µM
- IC50 [22]: > 100 µM
- IC50 [23]: > 100 µM
- fraction unbound [24]: 0.14
- Stability [25]: 84 %/hr
- IC50 [26]: 0.007 µM
- fraction unbound [27]: 0.19

— ChEMBL document CHEMBL1143246, “Design and synthesis of bicyclic pyrimidinones as potent and orally bioavailable HIV-1 integrase inhibitors” (J Med Chem, 2008)
